In ChEMBL document CHEMBL3769315 (J Med Chem, 2016):
Values after ≈ are worked out from the molar mass of the structure shown.

What was measured:
[1] = Selectivity index, ratio of CC50 for human Huh7.5.1 cells infected with HCV JFH-1 virus to EC50 for HCV JFH-1 virus
Hepatitis C virus [2] = assay: microbe, parasite or virus in culture; format: functional, organism-based, Hepacivirus hominis; conditions: JFH-1, Huh-7.5.1, 48 h
[3] = Cytotoxicity against human Huh7.5.1 cells assessed as ATP level by luminescence analysis; conditions: huh-7
[4] = Solubility of compound in phosphate buffer at pH 7.4
[5] = Half life of compound in CD-1 mouse liver at 10 mg/kg, ip by UPLC-MS/MS analysis; format: ADME, organism-based; conditions: CD-1, mouse, liver
In short: (§1)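 Male CD-1 mice (~35 g) got a single i.p. dose of 10 mg/kg, prepared fresh at 2 mg/mL in 10% PEG300 / 90% of 30% HP-β-CD in water. Drug was measured by UPLC-MS/MS. Parameters came from noncompartmental analysis, with AUC by the linear trapezoidal method and liver/plasma ratios taken.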

Hepatocyte = conditions: human, hepatocytes
Hepatitis C virus [6] = assay: Antiviral activity against HCV genotype 1b pseudoparticle infected in human Huh7.5.1 cells assessed as inhibition of virus entry at 3.2 uM after 4 hrs by luciferase reporter gene assay; format: functional, Hepacivirus hominis; conditions: Huh-7, 4 h
In short: (§2)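 Huh7.5.1 cells seeded at 10^4 cells/well, cultured overnight, then infected for 4 h with pseudoparticles (HCVpp GT 1a or 1b, MLVpp, VSV-Gpp) while compound was present. Cells were washed and cultured 48 h, then a luciferase read-out was taken. Values are expressed as % of DMSO control. Cyclosporin A 10 μM and bafilomycin A1 10 nM were run in parallel.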

[7] = Cmax in CD-1 mouse liver at 10 mg/kg, ip after 24 hrs by UPLC-MS/MS analysis; format: ADME, organism-based; design: dose 10 mg/kg, route intraperitoneal; in short: as §1
Hepatitis C virus [8] = assay: Antiviral activity against HCV genotype 1a pseudoparticle infected in human Huh7.5.1 cells assessed as inhibition of virus entry at 3.2 uM after 4 hrs by luciferase reporter gene assay; format: functional, Hepacivirus hominis; conditions: subtype 1a, Huh-7, 4 h; in short: as §2
Hepatitis C virus [9] = assay: Antiviral activity against single rounded infectious HCV infected in human Huh7.5.1 cells assessed as viral level at 3.2 uM after 48 hrs by luciferase reporter gene assay; format: functional, Hepacivirus hominis; conditions: Huh-7, 48 h
In short: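 Huh7.5.1 cells (10^4 cells/well, overnight) were infected with single-round infectious HCV (HCVsc) in the presence of compound. Viral level was measured by luciferase after 48 h and expressed as % of DMSO control. The assay reports inhibition of early stages before assembly.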

Murine leukemia virus [10] = assay: Antiviral activity against Murine leukemia virus pseudoparticle infected in human Huh7.5.1 cells at 3.2 uM after 4 hrs by luciferase reporter gene assay; format: functional; conditions: Huh-7, 4 h; in short: as §2
Hepatitis C virus [11] = assay: Antiviral activity against HCV genotype 2a assessed as inhibition of RNA replication at 3.2 uM by cell-based replicon assay; format: functional, Hepacivirus hominis
In short: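 GT 2a subgenomic HCV replicon cells were seeded at 10^4 cells/well and incubated overnight. They were then exposed to compound for 48 h, and replication was read by luciferase activity. Results are given as % of DMSO control.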

[12] = system: Vesicular stomatitis virus; assay: Antiviral activity against Vesicular stomatitis virus G pseudoparticle infected in human Huh7.5.1 cells at 3.2 uM after 4 hrs by luciferase reporter gene assay; format: functional; conditions: Huh-7, 4 h; in short: as §2
histamine H1 receptor = histamine H1 receptor (Homo sapiens, UniProt P35367); assay: in vitro; conditions: PathHunter cells
[13] = (§3) Metabolic stability in rat liver microsomes assessed as half life by LC-MS/MS analysis in presence of NADPH
Hepatitis C virus [14] = assay: Antiviral activity against HCV genotype 1b pseudoparticle infected in human Huh7.5.1 cells assessed as inhibition of virus entry at 10 uM after 4 hrs by luciferase reporter gene assay; format: functional, Hepacivirus hominis; conditions: Huh-7, 4 h
Liver microsome [15] = assay: Metabolic stability in human liver microsomes assessed as half life by LC-MS/MS analysis in presence of NADPH
Hepatitis C virus [16] = assay: microbe, parasite or virus in culture; format: functional, Hepacivirus hominis; conditions: Huh-7, 48 h
[17] = Metabolic stability in mouse liver microsomes assessed as half life by LC-MS/MS analysis in presence of NADPH
Liver microsome [18] = assay: as §3
Murine leukemia virus [19] = assay: Antiviral activity against Murine leukemia virus pseudoparticle infected in human Huh7.5.1 cells at 10 uM after 4 hrs by luciferase reporter gene assay; format: functional; conditions: Huh-7, 4 h
Hepatitis C virus [20] = assay: Antiviral activity against HCV genotype 1a pseudoparticle infected in human Huh7.5.1 cells assessed as inhibition of virus entry at 10 uM after 4 hrs by luciferase reporter gene assay; format: functional, Hepacivirus hominis; conditions: subtype 1a, Huh-7, 4 h
[21] = system: Vesicular stomatitis virus; assay: Antiviral activity against Vesicular stomatitis virus G pseudoparticle infected in human Huh7.5.1 cells at 10 uM after 4 hrs by luciferase reporter gene assay; format: functional; conditions: Huh-7, 4 h
Hepatitis C virus [22] = assay: Antiviral activity against HCV genotype 2a assessed as inhibition of RNA replication at 10 uM by cell-based replicon assay; format: functional, Hepacivirus hominis
In short: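 GT 2a subgenomic replicon cells were plated at 10^4/well and incubated overnight. They were then treated with compound (10 μM, or 3.2 or 1 μM for some compounds) for 48 h. Luciferase activity was read and expressed as % of DMSO.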

Sequence of histamine H1 receptor (P35367 whole entry): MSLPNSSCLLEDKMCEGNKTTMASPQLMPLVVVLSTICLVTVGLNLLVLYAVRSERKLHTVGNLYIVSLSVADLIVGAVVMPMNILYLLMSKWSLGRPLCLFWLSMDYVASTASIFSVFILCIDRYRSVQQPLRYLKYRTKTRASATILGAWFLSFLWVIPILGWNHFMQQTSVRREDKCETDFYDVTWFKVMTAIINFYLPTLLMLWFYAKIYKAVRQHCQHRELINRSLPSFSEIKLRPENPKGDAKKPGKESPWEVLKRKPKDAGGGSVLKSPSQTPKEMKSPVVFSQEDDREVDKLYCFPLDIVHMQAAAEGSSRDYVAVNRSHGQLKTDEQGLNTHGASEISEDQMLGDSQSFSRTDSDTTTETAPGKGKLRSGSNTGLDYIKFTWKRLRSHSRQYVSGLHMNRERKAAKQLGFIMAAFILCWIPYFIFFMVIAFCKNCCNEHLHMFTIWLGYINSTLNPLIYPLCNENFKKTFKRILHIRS

SMILES | selectivity ratio [1] | EC50 (Hepatitis C virus [2]) | CC50 [3] | also measured
c1ccc(C(c2ccccc2)c2ccncc2)cc1 | < 2 | > 31.6 µM | 65.1 µM | 
Clc1ccc(C(c2ccc(Cl)cc2)N2CCCCC2)cc1 | 4 | 17.4 µM | 69 µM | 
CCCCN1CCN([C@H](c2ccccc2)c2ccc(Cl)cc2)CC1 | 209 | 0.195 µM | 40.8 µM | 
CN1CCN([C@H](c2ccccc2)c2ccc(Cl)cc2)CC1 |  | 0.02 µM | 37.5 µM | 
Clc1ccc([C@H](c2ccccc2)N2CCNCC2)cc1 | 333 | 0.032 µM | 9.31 µM | solubility kinetic [4]: 0.0303 mg/mL (≈ 106 µM); half-life [5]: 4.7 h; CC50 (Hepatocyte): 9.01 µM; inhibition at 3.2 µM (Hepatitis C virus [6]): 66.3%; Cmax [7]: 216 µM; inhibition at 3.2 µM (Hepatitis C virus [8]): 98.8%; inhibition at 3.2 µM (Hepatitis C virus [9]): 28.1%; inhibition at 3.2 µM (Murine leukemia virus [10]): 57.5%; inhibition at 3.2 µM (Hepatitis C virus [11]): 61.6%; inhibition at 3.2 µM [12]: 51.9%; inhibition at 2 h, 0.01 µM (histamine H1 receptor): 88.1%
CCN1CCN([C@H](c2ccccc2)c2ccc(Cl)cc2)CC1 |  |  | 37.9 µM | half-life [13]: 2.2 h
CC(C)CN1CCN([C@H](c2ccccc2)c2ccc(Cl)cc2)CC1 | 251 | 0.232 µM | 58.2 µM | 
OCCOCCN1CCN(C(c2ccc(Cl)cc2)c2ccc(Cl)cc2)CC1 |  |  |  | solubility kinetic [4]: 0.0445 mg/mL (≈ 109 µM); inhibition at 10 µM (Hepatitis C virus [14]): 80.8%; t1/2 (Liver microsome [15]): > 0.5 h; inhibition at 10 µM (Hepatitis C virus [16]): 1.8%; t1/2 [17]: 0.167 h; t1/2 (Liver microsome [18]): 0.228 h; inhibition at 10 µM (Murine leukemia virus [19]): 108%; inhibition at 10 µM (Hepatitis C virus [20]): 71.7%; inhibition at 10 µM [21]: 109%; inhibition at 10 µM (Hepatitis C virus [22]): 98.8%; inhibition at 2 h, 0.01 µM (histamine H1 receptor): 23.7%
FC(F)(F)CN1CCN([C@@H](c2ccccc2)c2ccc(Cl)cc2)CC1 |  | > 31.6 µM | > 100 µM | 
CN1CCC(N(c2ccccc2)c2ccccc2)CC1 | 21 | 2.72 µM | 56.8 µM | 
CCCN1CCN([C@@H](c2ccccc2)c2ccc(Cl)cc2)CC1 | 1240 | 0.032 µM | 39.7 µM | 
c1ccc(C(c2ccccc2)C2CCNCC2)cc1 | 451 | 0.072 µM | 32.5 µM | 
CCCN1CCN([C@H](c2ccccc2)c2ccc(Cl)cc2)CC1 | 2020 | 0.024 µM | 48.5 µM | 
[2H]C([2H])([2H])N1CCN([C@H](c2ccccc2)c2ccc(Cl)cc2)CC1 |  | 0.04 µM | 46.7 µM | 
FC(F)(F)CN1CCN([C@H](c2ccccc2)c2ccc(Cl)cc2)CC1 |  | > 31.6 µM |  | 
Clc1ccc([C@H](c2ccccc2)N2CCN(C3CCCC3)CC2)cc1 | 1600 | 0.019 µM | 30.4 µM | 
CC(=O)N1CCN([C@@H](c2ccccc2)c2ccc(Cl)cc2)CC1 | 4 | 22 µM | 91.3 µM | 
Clc1ccc([C@H](c2ccccc2)N2CCN(C3CCCCC3)CC2)cc1 | 69 | 0.177 µM | 12.3 µM | 
CN1CCC(N(c2ccccc2)c2ccc(OC(C)(C)C)cc2)CC1 | 222 | 0.354 µM | 78.7 µM | 
CCCCN1CCN([C@@H](c2ccccc2)c2ccc(Cl)cc2)CC1 | 740 | 0.042 µM | 31.1 µM | 
